According to ChEMBL document CHEMBL1132319, “2,3-Dihydro-2-oxo-1H-benzimidazole-1-carboxamides with selective affinity for the 5-HT(4) receptor: synthesis and structure-affinity and structure-activity relationships of a new series of partial agonist and antagonist derivatives” (J Med Chem, 1999):

Legend:
[1] = biological target: T1, Serotonin 3 (5-HT3) receptor (Rattus norvegicus, UniProt P35563+Q9JJ16); assay: Inhibitory concentration against 5-hydroxytryptamine 3 receptor in rat entorhinal cortex using [3H]-LY 278584 as radioligand
T1 sequence (P35563 whole entry): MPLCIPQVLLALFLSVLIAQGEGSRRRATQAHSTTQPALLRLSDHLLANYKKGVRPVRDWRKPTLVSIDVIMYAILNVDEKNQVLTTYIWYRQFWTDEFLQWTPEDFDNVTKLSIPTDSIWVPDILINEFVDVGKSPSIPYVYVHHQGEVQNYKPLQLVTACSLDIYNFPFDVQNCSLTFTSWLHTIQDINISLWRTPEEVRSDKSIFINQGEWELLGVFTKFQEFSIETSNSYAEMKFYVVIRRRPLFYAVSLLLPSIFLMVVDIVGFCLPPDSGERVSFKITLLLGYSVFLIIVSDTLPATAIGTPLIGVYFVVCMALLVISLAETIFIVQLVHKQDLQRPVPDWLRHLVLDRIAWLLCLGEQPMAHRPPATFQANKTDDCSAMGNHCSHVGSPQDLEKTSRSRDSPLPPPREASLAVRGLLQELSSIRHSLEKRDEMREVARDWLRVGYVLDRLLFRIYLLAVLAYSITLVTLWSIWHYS
T1 sequence (Q9JJ16 whole entry): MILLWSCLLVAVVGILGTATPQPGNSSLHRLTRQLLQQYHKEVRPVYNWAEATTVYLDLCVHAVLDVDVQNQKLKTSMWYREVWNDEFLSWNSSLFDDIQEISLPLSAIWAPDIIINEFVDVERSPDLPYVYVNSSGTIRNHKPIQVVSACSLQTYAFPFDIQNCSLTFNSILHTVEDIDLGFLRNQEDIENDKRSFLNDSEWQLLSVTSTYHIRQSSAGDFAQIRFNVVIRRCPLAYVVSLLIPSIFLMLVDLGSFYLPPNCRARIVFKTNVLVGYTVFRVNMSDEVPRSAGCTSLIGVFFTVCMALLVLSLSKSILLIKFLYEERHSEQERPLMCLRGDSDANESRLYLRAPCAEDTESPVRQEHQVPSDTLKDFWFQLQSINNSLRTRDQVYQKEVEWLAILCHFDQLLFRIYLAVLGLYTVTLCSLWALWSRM
How it was run: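 Male Wistar rat entorhinal cortex membranes in 50 mM Tris-HCl with 5 mM CaCl2, 0.1% ascorbate and 10 μM pargyline (1:40 wt/vol, 500–600 μg protein), with 2 nM [3H]LY 278584. Nonspecific binding with 10 μM 5-HT.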

[2] = biological target: T2, 5-hydroxytryptamine receptor 4 (Cavia porcellus, UniProt O70528); assay: Displacement of [3H]GR-113808 from 5-hydroxytryptamine 4 receptor in guinea pig striatum
T2 sequence (O70528 whole entry): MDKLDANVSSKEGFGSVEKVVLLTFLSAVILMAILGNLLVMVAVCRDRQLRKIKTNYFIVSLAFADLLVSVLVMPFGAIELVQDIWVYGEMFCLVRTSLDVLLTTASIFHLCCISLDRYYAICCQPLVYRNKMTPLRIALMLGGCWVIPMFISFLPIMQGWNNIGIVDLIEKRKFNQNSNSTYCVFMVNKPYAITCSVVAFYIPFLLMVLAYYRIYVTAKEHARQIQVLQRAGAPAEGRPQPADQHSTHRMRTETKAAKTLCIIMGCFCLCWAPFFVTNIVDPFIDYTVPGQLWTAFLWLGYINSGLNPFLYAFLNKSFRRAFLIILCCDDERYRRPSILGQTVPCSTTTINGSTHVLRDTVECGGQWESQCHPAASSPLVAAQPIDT
How it was run: (§1)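 Male Dunkin–Hartley guinea pig striatal membranes in 50 mM Hepes pH 7.4 (1:80 wt/vol, 800–900 μg protein) with 0.1 nM [3H]GR 113808. Nonspecific binding with 10 μM 5-HT. Incubated 30 min at 25 °C, then filtered on PEI-treated filters and counted by scintillation. 10–12 displacer concentrations; two experiments in triplicate; IC50 and Ki.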

[3] = test system: 5-HT4 receptor (Rattus norvegicus); assay: Agonistic activity against 5-hydroxytryptamine 4 receptor
[4] = test system: 5-HT4 receptor (Rattus norvegicus); assay: Antagonistic activity against 5-hydroxytryptamine 4 receptor
[5] = biological target: T2, 5-hydroxytryptamine receptor 4; assay: Binding affinity against 5-hydroxytryptamine 4 receptor in guinea pig striatum using [3H]GR-113808 as radioligand; how it was run: as §1

Row | Compound | IC50 [1] [nM] | IC50 [2] [nM] | Intrinsic activity [3] | pKb [4] | Ki [5] [nM] | Ki [1] [nM]
1 | CC(C)n1c(=O)n(C(=O)NCCN2CC[N+](C)(C)CC2)c2ccccc21 | > 1000 |  | 0.75 | < 6 | 68.5 | 
2 | CCCC[N+]1(C)CCN(CCNC(=O)n2c(=O)n(C(C)C)c3ccccc32)CC1 | > 1000 |  | 0.93 | 6 | 66.3 | 
3 | CC(C)n1c(=O)n(C(=O)NN2CCN(C)CC2)c2ccccc21 |  | > 1000 | < 0.3 | < 6 |  | 201
4 | CC(C)n1c(=O)n(C(=O)NCCN2CCN(Cc3ccc(F)cc3)CC2)c2ccccc21 | > 1000 |  |  |  | 262 | 
5 | CN1CCN(CCNC(=O)n2c(=O)n(Cc3ccccc3)c3ccccc32)CC1 | > 1000 | > 1000 | < 0.3 | < 6 |  | 
6 | CC(C)n1c(=O)n(C(=O)NC2CC3CCC(C2)N3C)c2ccccc21 (centres undefined) |  |  |  |  | 63.9 | 0.5
7 | CC(C)n1c(=O)n(C(=O)NCCN2CCN(C)CC2)c2cc(Cl)ccc21 | > 1000 | > 1000 | 0.7 | < 6 |  | 
8 | COc1ccc2c(c1)n(C(=O)NCCN1CCN(C)CC1)c(=O)n2C(C)C | > 1000 | > 1000 | < 0.3 | < 6 |  | 
9 | CCCCn1c(=O)n(C(=O)NCCN2CCN(C)CC2)c2ccccc21 | > 1000 | > 1000 | < 0.3 | < 6 |  | 
10 | CC(C)n1c(=O)n(C(=O)NCCN2CCN(C)CC2)c2cc(F)c(N)cc21 | > 1000 | > 1000 | < 0.3 | < 6 |  | 
11 | C=CC[N+]1(C)CCN(CCNC(=O)n2c(=O)n(C(C)C)c3ccccc32)CC1 | > 1000 |  | < 0.3 | 6.28 | 56.3 | 
12 | CC(C)n1c(=O)n(C(=O)NCCN2CCN(CCCOc3ccc(F)cc3)CC2)c2ccccc21 | > 1000 |  |  |  | 375 | 
13 | CC(C)n1c(=O)n(C(=O)NCCN2CCN(C)CC2)c2cc(F)ccc21 | > 1000 |  | 0.67 | 6.88 | 108 | 
14 | CC(C)n1c(=O)n(C(=O)NCCN2CCN(Cc3ccc4c(c3)OCO4)CC2)c2ccccc21 | > 1000 | > 1000 | 0.3 | < 6 |  | 
15 | CC(C)n1c(=O)n(C(=O)NCCN2CCN(C)CC2)c2cc(F)c([N+](=O)[O-])cc21 | > 1000 | > 1000 |  |  |  | 
16 | Cn1cc(C(=O)OCC2CCN(CCNS(C)(=O)=O)CC2)c2ccccc21 | > 1000 |  |  |  | 0.11 | 

Continued, values first:

Row | IC50 [1] [nM] | IC50 [2] [nM] | Intrinsic activity [3] | pKb [4] | Ki [5] [nM] | Ki [1] [nM] | Compound
17 | > 1000 | > 1000 | 0.63 | < 6 |  |  | C=CCn1c(=O)n(C(=O)NCCN2CCN(C)CC2)c2ccccc21
18 | > 1000 |  |  |  | 10.2 |  | CN1CCN(CCNC(=O)n2c(=O)n(C3CC3)c3ccccc32)CC1
19 | > 1000 |  | < 0.3 | 6.79 | 75.4 |  | CCn1c(=O)n(C(=O)NCCN2CCN(C)CC2)c2ccccc21
20 | > 1000 |  | 0.68 | 6.89 | 87.3 |  | CCCN1CCN(CCNC(=O)n2c(=O)n(C(C)C)c3ccccc32)CC1
21 | > 1000 |  |  |  | 16.9 |  | CCCN1CCN(CCNC(=O)n2c(=O)n(CC)c3ccccc32)CC1
22 | > 1000 |  | 0.41 | 7.46 | 8.2 |  | CCCN1CCN(CCNC(=O)n2c(=O)n(C3CC3)c3ccccc32)CC1
23 | > 1000 |  |  |  | 17.9 |  | CCN1CCN(CCNC(=O)n2c(=O)n(CC)c3ccccc32)CC1
24 | > 1000 |  |  |  | 89.8 |  | CC(C)N1CCN(CCNC(=O)n2c(=O)n(C(C)C)c3ccccc32)CC1
25 | > 1000 |  |  |  | 25.2 |  | CCn1c(=O)n(C(=O)NCCN2CCN(C(C)C)CC2)c2ccccc21
26 |  |  |  |  | 216 |  | Cc1cccc2c1n(C(C)C)c(=O)n2C(=O)NCCN1CCN(C)CC1
27 | > 1000 |  |  |  | 38.9 |  | CCCCN1CCN(CCNC(=O)n2c(=O)n(C(C)C)c3ccccc32)CC1
28 | > 1000 |  | 0.94 | < 6 | 91.1 |  | CC(C)n1c(=O)n(C(=O)NCCN2CCN(C)CC2)c2ccccc21
29 | > 1000 |  |  |  | 6.7 |  | CC(C)N1CCN(CCNC(=O)n2c(=O)n(C3CC3)c3ccccc32)CC1
30 | > 1000 |  | 0.46 | 6.4 | 39.7 |  | CN1CCN(CCCNC(=O)n2c(=O)n(C3CC3)c3ccccc32)CC1
31 | > 1000 |  | 0.48 | < 6 | 253 |  | CCCn1c(=O)n(C(=O)NCCN2CCN(C)CC2)c2ccccc21
32 | > 1000 |  | 0.53 | 6.19 | 49.4 |  | CN1CCN(CNC(=O)n2c(=O)n(C3CC3)c3ccccc32)CC1
33 | > 1000 |  | 0.42 | < 6 | 306 |  | CN1CCN(CCNC(=O)n2c(=O)n(C)c3ccccc32)CC1
34 |  | > 1000 |  |  |  | 309 | CC(C)n1c(=O)n(C(=O)NCN2CCN(C)CC2)c2ccccc21
35 | > 1000 | > 1000 |  |  |  |  | CN1CCN(CCNC(=O)n2c(=O)n(CCc3ccccc3)c3ccccc32)CC1
36 | > 1000 | 1000 | 0.35 | < 6 |  |  | CN1CCN(CCNC(=O)n2c(=O)[nH]c3ccccc32)CC1
37 | > 1000 |  | < 0.3 | 7.73 | 34.1 |  | CCCCN1CCN(CCNC(=O)n2c(=O)n(CC)c3ccccc32)CC1
38 | > 1000 |  | 0.46 | 7.51 | 13.3 |  | CCCCN1CCN(CCNC(=O)n2c(=O)n(C3CC3)c3ccccc32)CC1
39 | > 1000 |  | 0.87 | 6.62 | 104 |  | CCN1CCN(CCNC(=O)n2c(=O)n(C(C)C)c3ccccc32)CC1
40 | > 1000 | > 1000 | < 0.3 | < 6 |  |  | CC(C)n1c(=O)n(C(=O)NCCCN2CCN(C)CC2)c2ccccc21
